According to ChEMBL document CHEMBL5674880 (PLoS One, 2018):
Blank lines part the entries; values can stand above or below the compound they belong to.

What was measured:
Format in all cases: functional, cell-based
[1] = system: CWR22R; assay: Antiproliferative activity against human 22Rv1 cells after 10 days; conditions: 22Rv1, 240 h
In short: (§1)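 Tested as part of a 240-line cancer cell panel (Eurofins Oncopanel); all lines were mycoplasma-negative and STR-verified. Cells were exposed to a compound concentration series in 2D culture for 10 days. The highest concentration was 10 μM or 25 μM, depending on the inhibitor. Antiproliferative IC50 was derived from the mean of three biological replicates.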

[2] = system: 769-P; assay: Antiproliferative activity against human 769-P cells after 10 days; conditions: 240 h; in short: as §1
[3] = system: A204; assay: Antiproliferative activity against human A204 cells after 10 days; conditions: A204, 240 h; in short: as §1
[4] = system: ARH-77; assay: Antiproliferative activity against human ARH-77 cells after 10 days; conditions: ARH-77, 240 h; in short: as §1
[5] = Antiproliferative activity against human BC1 cells after 10 days; conditions: BC1, 240 h; in short: as §1
[6] = system: BHT-101; assay: Antiproliferative activity against human BHT-101 cells after 10 days; conditions: BHT-101, 240 h; in short: as §1
[7] = system: C-33-A; assay: Antiproliferative activity against human C-33-A cells after 10 days; conditions: 240 h; in short: as §1
[8] = Antiproliferative activity against human C4-1 cells after 10 days; conditions: C4-1, 240 h; in short: as §1
[9] = system: Calu-1; assay: Antiproliferative activity against human Calu-1 cells after 10 days; conditions: Calu-1, 240 h
In short: (§2)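 10-day 2D proliferation screen of a broad cancer cell panel (about 240 lines, Eurofins Oncopanel). All lines were mycoplasma negative and STR verified. Compounds were dosed up to a top concentration of 10 μM or 25 μM, depending on the inhibitor. Anti-proliferative IC50 values are the average of three biological replicates.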

[10] = Antiproliferative activity against human CEM/C1 cells after 10 days; conditions: CEM/C1, 240 h; in short: as §1
[11] = system: CHP-212; assay: Antiproliferative activity against human CHP-212 cells after 10 days; conditions: CHP-212, 240 h; in short: as §1
[12] = system: COLO 205; assay: Antiproliferative activity against human COLO 205 cells after 10 days; conditions: COLO 205, 240 h; in short: as §1
[13] = system: Daoy; assay: Antiproliferative activity against human Daoy cells after 10 days; conditions: 240 h; in short: as §2
[14] = system: DB; assay: Antiproliferative activity against human DB cells after 10 days; conditions: 240 h; in short: as §2
[15] = system: DK-MG; assay: Antiproliferative activity against human DK-MG cells after 10 days; conditions: 240 h; in short: as §2
[16] = system: DoTc2-4510; assay: Antiproliferative activity against human DoTc2-4510 cells after 10 days; conditions: DoTc2-4510, 240 h; in short: as §2
[17] = system: EB-3; assay: Antiproliferative activity against human EB-3 cells after 10 days; conditions: EB-3, 240 h; in short: as §2
[18] = system: HCT-15; assay: Antiproliferative activity against human HCT-15 cells after 10 days; conditions: HCT-15, 240 h
In short: (§3)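 Cell lines run in the Eurofins Oncopanel broad cancer panel, all mycoplasma-negative and STR-verified. Cells were exposed to a compound concentration series in a 10-day proliferation assay, and an anti-proliferative IC50 was derived. Values are the mean of three biological replicates.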

[19] = system: HepG2; assay: Antiproliferative activity against human HepG2 cells after 10 days; conditions: HepG2, 240 h; in short: as §2
[20] = system: HOS; assay: Antiproliferative activity against human HOS cells after 10 days; conditions: 240 h; in short: as §2
[21] = system: Hs 695T; assay: Antiproliferative activity against human Hs 695T cells after 10 days; conditions: 240 h; in short: as §2
[22] = system: Hs 766; assay: Antiproliferative activity against human Hs766T cells after 10 days; conditions: Hs 766, 240 h; in short: as §2
[23] = system: HT-1376; assay: Antiproliferative activity against human HT-1376 cells after 10 days; conditions: HT-1376, 240 h; in short: as §2
[24] = system: HuCCT-1; assay: Antiproliferative activity against human HuCCT-1 cells after 10 days; conditions: HuCCT-1, 240 h; in short: as §2
[25] = system: HuP-T4; assay: Antiproliferative activity against human HuP-T4 cells after 10 days; conditions: HuP-T4, 240 h
In short: (§4)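 Broad cancer cell line panel (Eurofins Oncopanel, about 240 lines; mycoplasma negative, STR verified) grown in 2D culture and exposed to compound in a 10-day proliferation assay. The top concentration was 10 μM for the SMYD2 inhibitor series and 25 μM for the SMYD3 inhibitor. The proliferative IC50 is taken from concentration-response data, each value the mean of three biological replicates.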

[26] = system: JEG-3; assay: Antiproliferative activity against human JEG-3 cells after 10 days; conditions: JEG-3, 240 h; in short: as §3
[27] = system: Jurkat; assay: Antiproliferative activity against human Jurkat cells after 10 days; conditions: 240 h; in short: as §4
[28] = Antiproliferative activity against human KPL-1 cells after 10 days; conditions: KPL-1, 240 h; in short: as §4
[29] = system: LS174T; assay: Antiproliferative activity against human LS174T cells after 10 days; conditions: 240 h; in short: as §4
[30] = system: MDA-MB-436; assay: Antiproliferative activity against human MDA-MB-436 cells after 10 days; conditions: MDA-MB-436, 240 h; in short: as §4
[31] = system: MG-63; assay: Antiproliferative activity against human MG-63 cells after 10 days; conditions: MG-63, 240 h; in short: as §4
[32] = system: MOLT-16; assay: Antiproliferative activity against human MOLT-16 cells after 10 days; conditions: MOLT-16, 240 h; in short: as §4
[33] = system: NALM-6; assay: Antiproliferative activity against human NALM-6 cells after 10 days; conditions: NALM-6, 240 h; in short: as §4
[34] = system: NCI-H292; assay: Antiproliferative activity against human NCI-H292 cells after 10 days; conditions: NCI-H292, 240 h; in short: as §4
[35] = system: NCI-H295R; assay: Antiproliferative activity against human NCI-H295R cells after 10 days; conditions: 240 h; in short: as §4
[36] = system: NCI-H520; assay: Antiproliferative activity against human NCI-H520 cells after 10 days; conditions: NCI-H520, 240 h; in short: as §4
[37] = Antiproliferative activity against human OE21 cells after 10 days; conditions: OE21, 240 h; in short: as §4
[38] = system: PC-3; assay: Antiproliferative activity against human PC-3 cells after 10 days; conditions: PC-3, 240 h; in short: as §4
[39] = system: SCC-25; assay: Antiproliferative activity against human SCC-25 cells after 10 days; conditions: SCC-25, 240 h
[40] = system: SK-BR-3; assay: Antiproliferative activity against human SK-BR-3 cells after 10 days; conditions: SK-BR-3, 240 h
[41] = system: SK-LMS-1; assay: Antiproliferative activity against human SK-LMS-1 cells after 10 days; conditions: SK-LMS-1, 240 h
[42] = system: SK-MEL-1; assay: Antiproliferative activity against human SK-MEL-1 cells after 10 days; conditions: SK-MEL-1, 240 h
[43] = system: SK-OV-3; assay: Antiproliferative activity against human SK-OV-3 cells after 10 days; conditions: SK-OV-3, 240 h
[44] = system: SNU-423; assay: Antiproliferative activity against human SNU-423 cells after 10 days; conditions: SNU-423, 240 h
[45] = system: SW1088; assay: Antiproliferative activity against human SW1088 cells after 10 days; conditions: SW1088, 240 h
[46] = system: SW48; assay: Antiproliferative activity against human SW48 cells after 10 days; conditions: SW48, 240 h
[47] = system: SW-620; assay: Antiproliferative activity against human SW620 cells after 10 days; conditions: SW-620, 240 h
[48] = system: SW872; assay: Antiproliferative activity against human SW872 cells after 10 days; conditions: SW872, 240 h
[49] = system: SW 962; assay: Antiproliferative activity against human SW 962 cells after 10 days; conditions: SW 962, 240 h

IC50 [9]: 2.85 µM
IC50 [12]: 0.944 µM
IC50 [18]: 1.7 µM
IC50 [19]: 2.35 µM
IC50 [23]: 2.35 µM
IC50 [27]: 0.925 µM
IC50 [30]: 3.03 µM
IC50 [32]: 1.11 µM
IC50 [34]: 2.69 µM
IC50 [35]: 4.84 µM
IC50 [36]: 2.7 µM
IC50 [38]: 2.77 µM
IC50 [40]: 1.17 µM
IC50 [41]: 2.41 µM
IC50 [42]: 1.9 µM
IC50 [43]: 2.95 µM
IC50 [44]: 1.11 µM
IC50 [45]: 1.18 µM
IC50 [46]: 1.35 µM
IC50 [47]: 3.08 µM
IC50 [48]: 2.53 µM
SMILES: Cc1cn(CCN2CCN(c3ccccc3-c3cc(C#N)cc(C(=O)NCCCN4CCCC4)c3)CC2)c2ccccc12
IC50 [1]: 1.06 µM
IC50 [2]: 2.76 µM
IC50 [3]: 1.35 µM
IC50 [4]: 0.78 µM
IC50 [5]: 3.65 µM
IC50 [6]: 1.43 µM
IC50 [7]: 3.23 µM
IC50 [8]: 2.06 µM
IC50 [10]: 1.27 µM
IC50 [11]: 2.1 µM
IC50 [13]: 3.67 µM
IC50 [14]: 1.17 µM
IC50 [15]: 6.42 µM
IC50 [16]: 1.07 µM
IC50 [17]: 0.329 µM
IC50 [20]: 2.13 µM
IC50 [21]: 6.65 µM
IC50 [22]: 2.75 µM
IC50 [24]: 1.24 µM
IC50 [25]: 3.48 µM
IC50 [26]: 1.5 µM
IC50 [28]: 3.43 µM
IC50 [29]: 1.47 µM
IC50 [31]: 6.12 µM
IC50 [33]: 1.14 µM
IC50 [37]: 1.06 µM
IC50 [39]: 2.52 µM
IC50 [49]: 3.38 µM

IC50 [9]: > 10 µM
IC50 [12]: > 10 µM
IC50 [18]: > 10 µM
IC50 [19]: > 10 µM
IC50 [23]: > 10 µM
IC50 [27]: > 10 µM
IC50 [30]: > 10 µM
IC50 [32]: > 10 µM
IC50 [34]: > 10 µM
IC50 [35]: > 10 µM
IC50 [36]: > 10 µM
IC50 [38]: > 10 µM
IC50 [40]: > 10 µM
IC50 [41]: > 10 µM
IC50 [42]: > 10 µM
IC50 [43]: > 10 µM
IC50 [44]: > 10 µM
IC50 [45]: > 10 µM
IC50 [46]: > 10 µM
IC50 [47]: > 10 µM
IC50 [48]: > 10 µM
SMILES: O=C(NC1CN(Cc2cnn(Cc3ccccc3)c2)C1)c1cn(C2CC2)nn1
IC50 [1]: > 10 µM
IC50 [2]: > 10 µM
IC50 [3]: > 10 µM
IC50 [4]: > 10 µM
IC50 [5]: > 10 µM
IC50 [6]: > 10 µM
IC50 [7]: > 10 µM
IC50 [8]: > 10 µM
IC50 [10]: > 10 µM
IC50 [11]: > 10 µM
IC50 [13]: > 10 µM
IC50 [14]: 0.663 µM
IC50 [15]: > 10 µM
IC50 [16]: > 10 µM
IC50 [17]: > 10 µM
IC50 [20]: > 10 µM
IC50 [21]: > 10 µM
IC50 [22]: > 10 µM
IC50 [24]: > 10 µM
IC50 [25]: > 10 µM
IC50 [26]: > 10 µM
IC50 [28]: > 10 µM
IC50 [29]: > 10 µM
IC50 [31]: > 10 µM
IC50 [33]: > 10 µM
IC50 [37]: 3.4 µM
IC50 [39]: > 10 µM
IC50 [49]: > 10 µM
